The text below walks through data of ChEMBL document CHEMBL1828541, “New aporphinoid 5-HT2A and α1A antagonists via structural manipulations of nantenine” (Bioorg Med Chem, 2011).

What all share (assay type): functional, cell-based
Assay [1] concerns the target T1, Alpha-1A adrenergic receptor (Homo sapiens) (UniProt P35348).
T1 sequence (whole entry): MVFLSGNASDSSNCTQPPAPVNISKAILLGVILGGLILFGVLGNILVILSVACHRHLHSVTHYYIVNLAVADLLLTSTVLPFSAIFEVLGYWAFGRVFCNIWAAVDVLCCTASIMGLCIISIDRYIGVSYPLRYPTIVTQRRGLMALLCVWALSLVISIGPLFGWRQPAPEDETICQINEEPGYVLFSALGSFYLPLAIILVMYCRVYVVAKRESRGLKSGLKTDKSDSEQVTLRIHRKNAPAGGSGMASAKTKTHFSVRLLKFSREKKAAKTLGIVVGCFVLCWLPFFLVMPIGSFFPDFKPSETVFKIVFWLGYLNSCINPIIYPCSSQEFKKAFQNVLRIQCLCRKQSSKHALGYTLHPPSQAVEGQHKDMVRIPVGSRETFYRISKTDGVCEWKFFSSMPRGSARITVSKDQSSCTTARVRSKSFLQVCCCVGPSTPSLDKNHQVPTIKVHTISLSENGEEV
Description: Antagonist activity at human alpha1A receptor assessed as inhibition of intracellular calcium mobilization by FLIPR assay. In outline: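 Human α1A-adrenergic receptor, FLIPR Tetra calcium-mobilization assay with a calcium-sensitive fluorescent dye. Ke was derived from agonist concentration-response EC50 shifts by a single antagonist concentration, using Ke = [L]/(DR-1) as for the 5-HT2A set.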
Background: Calcium flux is commonly read through the fluorescence of an indicator in the cells.

In assay [2] the target is 5-hydroxytryptamine receptor 2A (Homo sapiens) (UniProt P28223). Description: Antagonist activity at human 5-HT2A receptor assessed as inhibition of intracellular calcium mobilization by FLIPR assay. Put shortly: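 FLIPR Tetra calcium-dye assay at human 5-HT2A. Compounds without intrinsic activity that inhibited the fluorescence rise to the EC80 of 5-HT by at least 50% at 10 μM went on to Ke determination. For this, an 8-point half-log 5-HT concentration-response curve was run with and without a single antagonist concentration. Ke = [L]/(DR-1), where DR = A'/A (ratio of 5-HT EC50s).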
Chain of 5-hydroxytryptamine receptor 2A (Homo sapiens) (P28223 whole entry): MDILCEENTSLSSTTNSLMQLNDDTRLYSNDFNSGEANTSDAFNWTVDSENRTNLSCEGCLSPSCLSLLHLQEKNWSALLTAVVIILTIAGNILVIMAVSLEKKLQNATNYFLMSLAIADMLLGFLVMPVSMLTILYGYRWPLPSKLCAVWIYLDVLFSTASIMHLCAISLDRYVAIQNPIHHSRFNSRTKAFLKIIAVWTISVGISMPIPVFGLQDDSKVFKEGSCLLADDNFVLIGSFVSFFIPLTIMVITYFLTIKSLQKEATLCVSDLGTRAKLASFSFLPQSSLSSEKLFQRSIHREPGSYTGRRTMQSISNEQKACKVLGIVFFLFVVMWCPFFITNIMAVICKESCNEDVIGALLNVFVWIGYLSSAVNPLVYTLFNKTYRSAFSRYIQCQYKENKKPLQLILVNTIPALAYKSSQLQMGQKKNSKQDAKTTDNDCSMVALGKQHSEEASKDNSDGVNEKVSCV

For assay [3] the target is unchanged. Description: Agonist activity at human 5-HT2A receptor assessed as intracellular calcium mobilization at 10 uM by FLIPR assay. In outline: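 Multi-well FLIPR Tetra screen at 10 μM for intrinsic activity at human 5-HT2A receptor. Read-out is receptor-mediated mobilization of internal calcium, detected with a calcium-sensitive fluorescent dye.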

A value given as a limit tells only on which side of the number the result lay.

By Emax is commonly meant the maximal effect, on the per cent scale that the assay sets.

`COc1cc2c3c(c1OCC(C)C)-c1cc4c(cc1CC3N(C)CC2)OCO4` (racemic): the Ke in assay [1] was greater than 10000 nM; in assay [2], 367 nM.

As to `COc1cc2c3c(c1OCC1CCC1)-c1cc4c(cc1CC3N(C)CC2)OCO4` (racemic), the Ke in assay [1] was greater than 10000 nM. In addition, in assay [3], the Emax worked out at 25%.

Consider `COc1cc2c3c(c1OCCCO)-c1cc4c(cc1CC3N(C)CC2)OCO4` (racemic), for which the Ke is greater than 10000 nM in assay [1] and 708 nM in assay [2].

On to `COc1cc2c3c(c1OCC1CCCCC1)-c1cc4c(cc1CC3N(C)CC2)OCO4` (racemic), for which the Ke in assay [1] is greater than 10000 nM; in assay [2] it was 1720 nM.

Consider `CCOc1cc2c3c(c1OC)-c1cc4c(cc1CC3N(C)CC2)OCO4` (racemic), for which the Ke worked out at 52 nM in assay [1] and 378 nM in assay [2].

For the compound `CCCCCCOc1c(OC)cc2c3c1-c1cc4c(cc1CC3N(C)CC2)OCO4` (racemic), the Ke was greater than 10000 nM in assay [1] and 71 nM in assay [2].

Turning to `CCC(CC)COc1c(OC)cc2c3c1-c1cc4c(cc1CC3N(C)CC2)OCO4` (centres undefined), the Ke was greater than 10000 nM in assay [1] and 806 nM in assay [2].

Take `COc1cc2c3c(c1OC)-c1cc4c(cc1CC3N(C)CC2)OCO4` (racemic): the Ke in assay [1] stood at 36 nM.

Turning to `COc1cc2c3c(c1OC)-c1cc4c(cc1CC3N(CC1CC1)CC2)OCO4` (racemic), the Ke in assay [1] was 319 nM; in assay [2], greater than 10000 nM.

In the case of `C=CCOc1c(OC)cc2c3c1-c1cc4c(cc1CC3N(C)CC2)OCO4` (racemic), the Ke in assay [1] is greater than 10000 nM; in assay [2], 70 nM.

In the case of `COc1c(OCC2CC2)cc2c3c1-c1cc4c(cc1CC3N(C)CC2)OCO4` (racemic), the Ke in assay [1] was determined as 195 nM; in assay [2], 484 nM.

Regarding `COc1c(Br)c2c3c(c1OC)-c1c(Br)c4c(c(Br)c1CC3N(C)CC2)OCO4` (racemic), the figures for the Ke in assay [1] and in assay [2] were greater than 10000 nM and 43 nM, respectively.

`CCN1CCc2cc(OC)c(OC)c3c2C1Cc1cc2c(cc1-3)OCO2` (racemic): the Ke in assay [1] was found to be 26 nM.

Regarding `CCCCCOc1cc2c3c(c1OC)-c1cc4c(cc1CC3N(C)CC2)OCO4` (racemic), the Ke in assay [1] is 449 nM; in assay [2] it was greater than 10000 nM.

For the compound `COc1cc2c3c(c1OCCC(C)C)-c1cc4c(cc1CC3N(C)CC2)OCO4` (racemic), in assay [1], the Ke is greater than 10000 nM. Moreover, in assay [3], the Emax is 19%.

`CCCOc1cc2c3c(c1OC)-c1cc4c(cc1CC3N(C)CC2)OCO4` (racemic): the Ke in assay [1] amounted to 133 nM; in assay [2] it was 389 nM.

Take `CCCCCN1CCc2cc(OC)c(OC)c3c2C1Cc1cc2c(cc1-3)OCO2` (racemic): the Ke in assay [1] was 720 nM; in assay [2] it was greater than 10000 nM.

Consider `COc1cc2c3c(c1OCC1CCCC1)-c1cc4c(cc1CC3N(C)CC2)OCO4` (racemic), for which, in assay [1], the Ke is greater than 10000 nM. In assay [3], the Emax came out at 35%.

Regarding `CCCN1CCc2cc(OC)c(OC)c3c2C1Cc1cc2c(cc1-3)OCO2` (racemic), the Ke was 38 nM in assay [1] and greater than 10000 nM in assay [2].

In the case of `CCCCN1CCc2cc(OC)c(OC)c3c2C1Cc1cc2c(cc1-3)OCO2` (racemic), the Ke in assay [1] was 210 nM; in assay [2], greater than 10000 nM.

With `COc1c(Br)c2c3c(c1OC)-c1cc4c(cc1CC3N(C)CC2)OCO4` (racemic), the Ke is greater than 10000 nM in assay [1] and 53 nM in assay [2].

Take `COc1c(OCc2ccccc2)cc2c3c1-c1cc4c(cc1CC3N(C)CC2)OCO4` (racemic): the Ke in assay [1] is 1920 nM; in assay [2], 154 nM.

For the compound `CCCCOc1cc2c3c(c1OC)-c1cc4c(cc1CC3N(C)CC2)OCO4` (racemic), the Ke in assay [1] came to 234 nM; in assay [2] it was 943 nM.
